Data taken from ChEMBL document CHEMBL4145444, “Investigating the structure-activity relationships of N'-[(5-nitrofuran-2-yl) methylene] substituted hydrazides against Trypanosoma cruzi to design novel active compounds” (Eur J Med Chem, 2018).
The source made the active and inactive calls. The rule behind the calls is not given here.

Legend:
Trypanosoma cruzi [1] = assay: Antitrypanosomal activity against Trypanosoma cruzi Colombiana Tc1 epimastigotes measured after 72 hrs; format: functional, organism-based; details: for IC50: Trypanosoma cruzi, Colombiana, 72 h
In short: (§1)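 Exponentially growing epimastigotes (1.0*10^7 parasites/mL) cultured in LIT-FCS medium with compound from 0.4 to 300.0 µM, added from DMSO stock (DMSO ≤1.0%), 72 h at 28 °C. Viable parasites read by absorbance at 562 nm. PGI computed against untreated culture after subtracting compound/medium blanks. IC50 from sigmoid dose-response fit using at least six concentrations. Triplicates, at least two independent experiments.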

Trypanosoma cruzi [2] = assay: Antitrypanosomal activity against Trypanosoma cruzi Silvio X10 cl1 Tc1 epimastigotes measured after 72 hrs; format: functional, organism-based; details: for IC50: Trypanosoma cruzi, Silvio X10 cl1, 72 h
In short: (§2)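 Exponentially growing epimastigotes (1.0*10^7 parasites/mL) cultured in LIT-FCS medium with compound from 0.4 to 300.0 µM, added from DMSO stock (DMSO ≤1.0%), 72 h at 28 °C. PGI computed against untreated culture after subtracting compound/medium blanks. IC50 from sigmoid dose-response fit using at least six concentrations. Triplicates, at least two independent experiments.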

Trypanosoma cruzi [3] = assay: Antitrypanosomal activity Trypanosoma cruzi Y Tc2 epimastigotes measured after 72 hrs; format: functional, organism-based; details: for IC50: Trypanosoma cruzi, Y, 72 h; in short: as §1
Trypanosoma cruzi [4] = assay: Antitrypanosomal activity Trypanosoma cruzi Bug 2149 cl10 Tc5 epimastigotes measured after 72 hrs; format: functional, organism-based; details: for IC50: Trypanosoma cruzi, Bug 2149 cl10, CL1-0, 72 h; in short: as §2
Trypanosoma cruzi [5] = assay: Antitrypanosomal activity against Trypanosoma cruzi Colombiana Tc1 trypamastigotes infected in monkey LLC-MK2 cells assessed as inhibition of parasite viability by measuring motility at 1 uM after 20 hrs by light microscopic method relative to control; format: functional; details: LLC-MK2, 20 h
In short: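 Colombiana trypomastigotes, centrifuged at 7,000 rpm at 4 °C, resuspended at 10^6/mL in DME with 2% FCS. Exposed to 1 μM compound, 0.5% DMSO final, 20 h at 37 °C, 5% CO2. Viability judged by motility under light microscope. Live parasites counted in a Neubauer chamber. % inhibition relative to drug-free control. Two independent experiments.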

Trypanosoma cruzi [6] = assay: Antitrypanosomal activity against Trypanosoma cruzi Y Tc2 amastigotes infected in human U2OS cells after 72 hrs by Draq5 staining based HCS analysis; format: functional, organism-based
In short: (§3)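 U2OS cells (700/well, high-glucose DME, 10% FBS) seeded and incubated 24 h. Then infected with 2,800 Y-strain trypomastigotes harvested from LLC-MK2 cells. On day 3, 14-point 2-fold dilutions added, top 200 μM, 1% DMSO, 72 h. Fixed in 4% PFA, Draq5 stained, imaged at 20x. Infection ratio normalized to DMSO-mock infected and uninfected controls. IC50 by sigmoidal variable-slope fit. Doublets, duplicate experiments.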

[7] = Cytotoxicity against human U2OS cells assessed as reduction in cell viability; format: cell-based
[8] = Selectivity index, ratio of CC50 for cytotoxicity against human U2OS cells to IC50 for Trypanosoma cruzi Y Tc2 amastigotes infected in human U2OS cells; format: toxicity, cell-based; details: read-out: Ratio CC50/IC50
In short: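 Ratio of U2OS CC50 to Y-strain amastigote IC50, both from the same 72 h Draq5-stained HCS assay in infected U2OS cells (2-fold series up to 200 μM, 1% DMSO).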

Trypanosoma cruzi [9] = assay: Antitrypanosomal activity against Trypanosoma cruzi Y Tc2 amastigotes infected in human U2OS cells up to 200 uM after 72 hrs by Draq5 staining based HCS analysis relative to control; format: functional; in short: as §3
Trypanosoma cruzi [10] = assay: Potency index, ratio of benznidazole IC50 to compound IC50 for antitrypanosomal activity against Trypanosoma cruzi Y Tc2 amastigotes infected in human U2OS cells; format: functional
Trypanosoma cruzi [11] = assay: Potency index, ratio of benznidazole IC50 to compound IC50 for antitrypanosomal activity against Trypanosoma cruzi Colombiana Tc1 epimastigotes; format: functional
Trypanosoma cruzi [12] = assay: Antitrypanosomal activity against Trypanosoma cruzi Y Tc2 amastigotes infected in human U2OS cells at 1.56 uM after 72 hrs by Draq5 staining based HCS analysis; format: functional, organism-based
Trypanosoma cruzi [13] = assay: Antitrypanosomal activity against Trypanosoma cruzi Y Tc2 amastigotes infected in human U2OS cells at 0.39 uM after 72 hrs by Draq5 staining based HCS analysis; format: functional, organism-based
U2OS = assay: Cytotoxicity against human U2OS cells assessed as effect on cell morphology at 1.56 uM after 72 hrs by HCS analysis; format: cell-based

SMILES | log1/IC50 (Trypanosoma cruzi [1]) | IC50 (Trypanosoma cruzi [1]) [nM] | log1/IC50 (Trypanosoma cruzi [2]) | IC50 (Trypanosoma cruzi [2]) [nM] | log1/IC50 (Trypanosoma cruzi [3]) | IC50 (Trypanosoma cruzi [3]) [nM] | log1/IC50 (Trypanosoma cruzi [4]) | IC50 (Trypanosoma cruzi [4]) [nM] | inhibition at 1 µM (Trypanosoma cruzi [5]) [%] | IC50 (Trypanosoma cruzi [6]) [nM] | CC50 [7] [nM] | selectivity ratio [8] | Emax (Trypanosoma cruzi [9]) [%] | Ratio IC50 (Trypanosoma cruzi [10]) | Ratio IC50 (Trypanosoma cruzi [11]) | Activity (Trypanosoma cruzi [12]) | Activity (Trypanosoma cruzi [13]) | Activity (U2OS)
CCCCCc1ccc(C(=O)N/N=C/c2ccc([N+](=O)[O-])o2)cc1 | 5.75 | 1760 | 5.42 | 3770 | 5.59 | 2550 | 5.7 | 1990 | 98.5 | 960 | > 200000 | > 208 | 104 | 70 |  |  |  | 
CCCCNc1ccc(C(=O)N/N=C/c2ccc([N+](=O)[O-])o2)cc1 | 5.4 | 3940 | 5.36 |  | 5.47 |  | 5.35 |  |  | 350 | 12000 | 34.4 | 102 |  |  |  |  | 
CC1CS(=O)(=O)CCN1/N=C/c1ccc([N+](=O)[O-])o1 (centres undefined) [NIFURTIMOX] | 5 | 9930 | 5.22 |  | 4.89 |  | 5.14 |  | 7.3 | 5180 | 85200 | 16.4 | 96.6 |  |  |  |  | 
CCCCOc1ccc(C(=O)N/N=C/c2ccc([N+](=O)[O-])o2)cc1 | 5.54 | 2860 | 5.29 |  | 5.46 |  | 5.37 |  |  | 1460 | 46600 | 31.9 | 115 |  |  |  |  | 
CCOC(=O)N/N=C/c1ccc([N+](=O)[O-])o1 | 5.15 | 7070 | 4.95 | 11300 | 5.03 | 9280 | 5.16 | 6920 |  |  |  |  |  |  | 25 - 30 |  |  | 
O=C(N/N=C/c1ccc([N+](=O)[O-])o1)c1ccc(-c2ccccc2)cc1 | 5.51 | 3060 | 5.71 |  | 5.93 |  | 5.74 |  |  | 710 | 109000 | 154 | 97.8 |  |  |  |  | 
O=C(N/N=C/c1ccc([N+](=O)[O-])o1)c1ccc2ccccc2c1 | 5.12 | 7580 | 5.02 | 9590 | 5.15 | 7150 | 5 | 9900 |  | 1870 | 64200 | 34.3 | 97 |  |  |  |  | 
CCCCCCCOc1ccc(C(=O)N/N=C/c2ccc([N+](=O)[O-])o2)cc1 | 5.96 | 1090 | 5.7 | 1990 | 5.83 | 1470 | 6.07 | 850 | 98.5 | 880 | > 200000 | > 227 | 98.3 | 70 |  |  |  | 
CCCCc1ccc(C(=O)N/N=C/c2ccc([N+](=O)[O-])o2)cc1 | 5.61 | 2450 | 5.32 |  | 5.51 |  | 5.33 |  |  | 1330 | 19600 | 14.7 | 115 |  |  |  |  | 
CCCCCCCc1ccc(C(=O)N/N=C/c2ccc([N+](=O)[O-])o2)cc1 | 5.98 | 1050 | 5.7 | 1980 | 5.86 | 1370 | 6.17 | 670 | 98.5 | 820 | > 200000 | > 244 | 103 | 70 |  | Active | inactive | Non-Toxic
CCCCCC1CCC(C(=O)N/N=C/c2ccc([N+](=O)[O-])o2)CC1 (centres undefined) | 5.83 | 1470 | 5.64 | 2300 | 5.6 | 2500 | 5.9 | 1270 | 98.5 | 1660 | > 200000 | > 120 | 103 |  |  |  |  | 
O=C(N/N=C/c1ccc([N+](=O)[O-])o1)c1ccc(O)cc1 [NIFUROXAZIDE] | 3.73 | 188000 | 3.52 |  | 3.52 |  | 3.52 |  |  | 4260 | 45700 | 10.7 | 91.9 |  |  |  |  | 
